CHO-K1 Ca ag: M1 agonist counterscreen hit in parental CHO-K1 cells; activation, % at 3 µM; hit rate 0.48% among 360,000; Fluo-8 calcium fluorescence; scaled to maximal ATP response, vehicle zero; AID 602248; in the data active means activation above about 15%;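 further: untransfected CHO-K1 host cells lacking M1 receptor as counterscreen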
CHO-K1 Ca antag: nonselective inhibitor or artifact in parental CHO-K1 cells. hit rate 0.6% among 360,000. AID 602250. ATP-induced calcium, Fluo-8 fluorescence. inhibition, % at 3 µM;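 active means inhibition above a per-plate cutoff, the plate's mean sample inhibition plus 3 SD, cut at about 24% in these data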
OX1R antag-1: blocks the human orexin 1 receptor; OX1R-expressing cells, FRET antagonist read-out; O43613; inhibition, % at 6.6 µM; hit rate 1.8% among 330,000; in the data active means inhibition mostly above about 38%, no sharp cut-off; inactive means mostly below about 40%
Target sequence (O43613 whole entry, looked up): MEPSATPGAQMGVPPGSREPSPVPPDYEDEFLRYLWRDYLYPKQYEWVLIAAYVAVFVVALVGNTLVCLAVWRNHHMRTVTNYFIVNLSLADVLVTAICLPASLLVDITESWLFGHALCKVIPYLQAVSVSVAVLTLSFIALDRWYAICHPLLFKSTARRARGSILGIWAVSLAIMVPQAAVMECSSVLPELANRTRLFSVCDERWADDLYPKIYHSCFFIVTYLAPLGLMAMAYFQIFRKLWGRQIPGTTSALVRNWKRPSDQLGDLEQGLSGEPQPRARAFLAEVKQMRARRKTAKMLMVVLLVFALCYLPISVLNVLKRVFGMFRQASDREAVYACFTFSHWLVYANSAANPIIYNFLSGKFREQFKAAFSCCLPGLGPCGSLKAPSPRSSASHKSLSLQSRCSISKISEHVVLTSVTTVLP
OX1R antag-2: antagonists of human orexin 1 receptor; O43613; CHO/OX1R cells, Fluo-8 calcium fluorescence, orexin A; inhibition, % at 5 µM; hit rate 0.43% among 330,000;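 active means inhibition above its plate's threshold, mean inhibition of all tested compounds on the plate plus 3 SD, cut at about 37% in these data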
M1 PAM parental: nonselective activator or artifact in parental CHO-K1 calcium assay; ATP EC20, Fluo-8 calcium fluorescence; 0% at ATP EC20, 100% at ATP max; AID 602247; activation, % at 3 µM; hit rate 0.02% among 360,000;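 active means activation above the run cutoff, the mean activation of all test compounds plus 3 SD, cut at about 40% in these data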;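 further: peak over basal fluorescence ratio in a 140 s read after ATP addition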
CHO parental Ca: counter-screen: ATP calcium response change in parental CHO cells | parental CHO-K1, ATP-induced calcium, Fluo-8 fluorescence | inhibition, % at 5.6 µM | hit rate 0.63% among 330,000 | AID 463079;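 active means inhibition above that plate's mean sample inhibition plus 3 SD, cut at about 26% in these data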
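Assay system: untransfected parental CHO cell line. Also added: ATP agonist challenge. Dosing: one dose, 5.6 µM nominal. Measured by: Fluo-8 fluorescence. Read-out: % inhibition. Benchmarks: ATP wells versus no-ATP DMSO wells. Repeats: no replicates.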
Numbers stand for hits; i = inactive; nt = no result given. Most compounds without a hit are left out; they make up all but 2.9% or so of the library.

SMILES | CHO-K1 Ca ag | CHO-K1 Ca antag | OX1R antag-1 | OX1R antag-2 | M1 PAM parental | CHO parental Ca
O=C(COc1ccc(Br)cc1)NCCNC(=O)c1ccccn1 | i | i | i | i | i | i
CC(=O)c1cccc(NC(=O)C2CCCN(S(=O)(=O)c3cccc4cccnc34)C2)c1 (centres undefined) | i | i | 55 | i | i | i
C/C(=C/c1ccccc1)C(=O)N1CCN(c2ccc(F)cc2)CC1 | 16 | i | i | i | i | i
COc1cc(C(=O)NNC(=O)c2cccn2C)cc(OC)c1OC | i | i | i | i | i | i
CCN(C(=O)CSc1nc2ccccc2c(=O)n1C(C)COC)C1CCS(=O)(=O)C1 (centres undefined) | i | i | i | i | i | i
COc1ccc(NS(=O)(=O)c2c(C)cc(C)cc2C)cn1 | i | i | i | i | i | i
Cn1nnnc1SCC(=O)Nc1cc(C(F)(F)F)ccc1N1CCOCC1 | i | i | i | i | i | i
CC1=CC(=O)C2=C(C)CCC3C(C)C(=O)OC3C12 (centres undefined) | i | i | nt | nt | i | nt
COc1ccc(CCn2c(=N)c(C(=O)NCc3ccco3)cc3c(=O)n4ccccc4nc32)cc1OC | i | i | nt | nt | i | nt
O=C(CSc1nc2ncc(Cl)cc2[nH]1)Nc1cccc(F)c1 | i | i | 47 | i | i | i
COc1ccc(C(CNC(=O)COc2ccc(Cl)c(C)c2)N2CCCCC2)cc1 (centres undefined) | i | i | i | i | i | i
CCCCN(CC)CCNC(=O)C1CCN(S(=O)(=O)c2cccc3nsnc23)CC1 | i | i | 51 | i | i | i
CC1CC(C)(C)Nc2ccc(OC(=O)c3ccco3)cc21 (centres undefined) | i | i | 69 | i | i | i
O=C(NCCCN1CCCC1=O)Nc1ccccc1F | i | i | i | i | i | i
CC(C)N1C(=O)S/C(=C/c2ccc(Sc3nc4ccccc4[nH]3)o2)C1=O | i | i | i | 56 | i | 71
CCCn1cc(SCC(=O)NCc2ccco2)c2ccccc21 | i | i | i | i | i | i
O=C1CCC(C(=O)N2CCC(CO)CC2)CN1Cc1ccc(Cl)cc1 (centres undefined) | i | i | i | i | i | i
CC(=O)Nc1cccc(NC(=O)CSc2nnc3ccc(-c4ccncc4)nn23)c1 | i | i | 67.0 | i | i | i
CN(CC(=O)NCc1ccc(F)cc1)CC(=O)Nc1ccc(Cl)c(C(F)(F)F)c1 | i | i | i | 57.3 | i | 67.2
C=CCOc1cccn2c(N(C)C(=O)c3ccc(OC)cc3)c(CC)nc12 | i | i | nt | nt | i | nt
Cc1ccccc1NC1=C/C(=N\S(=O)(=O)c2ccc(C(=O)O)cc2)c2ccccc2C1=O | i | i | 59 | i | i | i
O=C(NCC(=O)N(CCc1ccccc1)C(C(=O)NC1CCCC1)c1cccnc1)c1ccco1 (centres undefined) | i | i | i | i | i | i
O=c1oc2cc(O)ccc2cc1-c1nc2ccccc2o1 | 31 | i | nt | nt | i | nt
CCCCn1nnc(NC(=O)c2ccc([N+](=O)[O-])cc2Cl)n1 | i | i | 64.2 | i | i | i
CC1(C)Oc2ccc(C(=O)N/N=C/c3ccc(O)cc3)cc2NC1=O | i | i | i | i | i | i
SMILES | CHO-K1 Ca ag | CHO-K1 Ca antag | OX1R antag-1 | OX1R antag-2 | M1 PAM parental | CHO parental Ca
COc1cccc2cc(-c3ccccc3)c(=O)oc12 | i | i | i | i | i | i
Cc1nn(C)c(C)c1NC(=O)Nc1cccc(C(F)(F)F)c1 | i | i | i | i | i | i
CC1CCCC(NC(=O)C2CCCN2S(=O)(=O)c2cccc3nsnc23)C1C (centres undefined) | i | i | 70.6 | i | i | i
COCCCn1c(=N)c(C(=O)NCC2CCCO2)cc2c(=O)n3cccc(C)c3nc21 (centres undefined) | i | i | 64 | i | i | i
Cc1cc(C)c(C)c(S(=O)(=O)N2CCN(C(=O)CNC(=O)c3ccco3)CC2)c1C | i | i | i | i | i | i
ClC1(CNc2ccccc2)CCN(Cc2ccccc2)CC1 | i | i | i | i | i | i
O=C(CN1C(=O)c2cccc3cccc(c23)C1=O)N1CCCCCC1 | i | i | 56 | i | i | i
O=C(NNS(=O)(=O)c1ccc(F)cc1)C1CCN(Cc2cccc(F)c2)CC1 | i | i | i | i | i | i

Bioassay records deposited in PubChem BioAssay by The Scripps Research Institute Molecular Screening Center.
